Laboratory results reported in ChEMBL document CHEMBL1159328, “Cyclotheonamide E4 and E5, new potent tryptase inhibitors from an Ircinia species of sponge” (J Nat Prod, 2002).
*1 amine or outer side, *2 acyl side, *3 side chain or, on linkers, in order; H or OH if unused. Where a SMILES comes first, the peptide text is derived from it. Bridges are numbered along the chain shown (N, C = ends). [ ]: non-standard residue; d: D form. The star is where a group is joined. Arg(ψCOCO) = N=C(N)NCCC[C@H](N[*:1])C(=O)C(=O)[*:2]; X1 = O=C(/C=C/[C@H](Cc1ccc(O)cc1)N[*:1])[*:2]; aIle = CC[C@@H](C)[C@H](N)C(=O)O; Dap = NC[C@H](N)C(=O)O; PhAc = O=C(Cc1ccccc1)*

What was measured:
[1] = Inhibition of human tryptase in human cultured mast cell lysate
Outline: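 Tryptase source: lysate (detergent/hypotonic buffer) of umbilical cord blood-derived human mast cells, ≥12 weeks in culture with SCF and IL-6, 100% pure; 8 × 10³ cell equiv/mL lysate. Preincubated 10 min at 37 °C with varied inhibitor. Substrate: 0.2 mM tosyl-Gly-Pro-Arg-pNA, Tris pH 8.0 buffer; 30 min at 37 °C; A405.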

[2] = Inhibition of mouse tryptase in mouse bone marrow mast cell lysate
Outline: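 Lysate (detergent/hypotonic buffer) of CBA/J mouse femoral bone marrow cells cultured 5 weeks with mouse IL-3 (>99% mast cells), used at 8 × 10⁴ cell equiv/mL as tryptase source. 10 min 37 °C preincubation with varied inhibitor levels. Then 0.2 mM tosyl-Gly-Pro-Arg-pNA in Tris pH 8.0 buffer, 30 min 37 °C; absorbance at 405 nm.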

[3] = target: Prothrombin (Homo sapiens, UniProt P00734); test: Inhibition of human thrombin
Outline: (§1)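 Purified enzyme, preincubated 10 min at 37 °C with a range of inhibitor concentrations. Substrate: 0.2 mM N-p-tosyl-Gly-Pro-Arg p-nitroanilide, in 0.1 M Tris pH 8.0 with 1 mM CaCl2, 1 mM MgCl2, 1 M glycerol and 0.1% Triton X. Then 30 min at 37 °C; absorbance read at 405 nm.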

[4] = Inhibition of bovine trypsin; set-up: species or system Bos taurus; outline: as §1

IC50 [1] [nM]	IC50 [2] [nM]	IC50 [3] [nM]	IC50 [4] [nM]	SMILES
6.9	17	16.1	10.6	CC[C@@H](C)[C@@H]1NC(=O)C(=O)[C@H](CCCNC(=N)N)NC(=O)[C@@H]2CCCN2C(=O)[C@@H](NC(=O)[C@H](C)NC(=O)Cc2ccccc2)CNC(=O)/C=C/[C@H](Cc2ccc(O)cc2)NC1=O [CYCLOTHEONAMIDE E] (PhAc-A[Dap]P[Arg(ψCOCO)][aIle][X1]; lactam 2-C)
84.7	54.1	67.9	37.3	CCC(C)CC(=O)N[C@@H](C)C(=O)N[C@H]1CNC(=O)/C=C/[C@H](Cc2ccc(O)c(O)c2)NC(=O)[C@H]([C@H](C)CC)NC(=O)C(=O)[C@H](CCCNC(=N)N)NC(=O)[C@@H]2CCCN2C1=O (some centres not stated) [CYCLOTHEONAMIDE E5]
5.1	6.5	7.4	5.9	CCC(C)CC(=O)N[C@@H](C)C(=O)N[C@H]1CNC(=O)/C=C/[C@H](Cc2ccc(O)cc2)NC(=O)[C@H]([C@H](C)CC)NC(=O)C(=O)[C@H](CCCNC(=N)N)NC(=O)[C@@H]2CCCN2C1=O (some centres not stated) [CYCLOTHEONAMIDE E4]
